The source of these data is ChEMBL document CHEMBL3286239, “Synthesis and biological evaluation of novel naphthalene compounds as potential antidepressant agents” (Eur J Med Chem, 2014).

For data set [1], the system named is PC-12. Briefly: Neurorestorative activity against H2O2-induced oxidant injury in rat PC12 cells assessed as restorative rate at 40 uM measured after 48 hrs pretreated with 200 uM H2O2 for 1 hr by MTT assay. Type of data set: functional. The method, boiled down: (§1)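 PC12 cells at 1×10^4/well in DMEM with 10% FBS and 5% horse serum for 24 h. Exposed to 200 μM H₂O₂ for 1 h, washed twice with PBS, then compound (10, 20 or 40 μM) in DMEM for 48 h. MTT 0.5 mg/ml final for 4 h, DMSO solubilization, A570. Restoration rate from absorbance relative to injured control; mean ± S.D. of six independent experiments.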
Background: Formazan colour is commonly taken as a measure of viable cells.

The subject of data set [2] is Mus musculus. Briefly: Antidepressant-like activity in C57 mouse assessed as reduction in immobility time at 32 mg/kg, ip administered from day 2 to 15 measured on 2nd and 15th day 30 mins after drug challenge by forced swim test. Type of data set: functional. The note with it: route intraperitoneal. The procedure, abridged:
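Male C57 mice (20–24 g), 10 per group. Day 1: 15 min pre-swim in a cylinder (20 cm diameter) with 15 cm water at 22–25 °C. Days 2–15: daily i.p. 32 mg/kg in 30% β-cyclodextrin. On days 2 and 15, a 6 min swim 30 min after dosing. Immobility (speed <20 mm/s) scored over the last 4 min from video. Mean ± S.D.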

In data set [3] the test system is PC-12. Briefly: Neuroprotective activity against rat PC12 cells assessed as protection against corticosterone- induced lesion at 1.25 uM after 1 day by MTT assay. Type of data set: functional. The procedure, abridged:
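Low-differentiated PC12 cells at 1×10^4/well in DMEM with 5% heat-inactivated horse serum and 10% FBS for 24 h. Then 200 μM corticosterone plus compound at 1.25 μM for 1 day. MTT 0.5 mg/ml final for 4 h, formazan in DMSO, A570. Protection rate = (A_drug − A_corticosterone)/A_corticosterone ×100; mean ± S.D. of six independent experiments.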

In data set [4] the test system is Mus musculus. Kind of data set: Toxicity in C57 mouse assessed as increase in spontaneous locomotor activity at 32 mg/kg, ip for 14 days by open field test. Type of data set: organism-based. On the set-up: dose 32 mg/kg, route intraperitoneal. The note with it: in vivo, 336 h. The method, boiled down:
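Male C57 mice (20–24 g), 10 per group, 12 h light/dark cycle, food and water ad libitum. Dosed i.p. at 32 mg/kg daily for 14 days, then total distance travelled measured in an open field arena.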

Data set [5] deals with PC-12. Kind of data set: Neurorestorative activity against H2O2-induced oxidant injury in rat PC12 cells assessed as restorative rate at 10 uM measured after 48 hrs pretreated with 200 uM H2O2 for 1 hr by MTT assay. In kind it is functional. The procedure, abridged:
as §1

The test system of data set [6] is PC-12. Briefly: Neurorestorative activity against H2O2-induced oxidant injury in rat PC12 cells assessed as restorative rate at 20 uM measured after 48 hrs pretreated with 200 uM H2O2 for 1 hr by MTT assay. In kind it is functional. The procedure, abridged:
as §1

The nature of data set [7]: Cytotoxicity against human L02 cells as inhibition of cell viability at 80 uM after 24 hrs by MTT assay. In kind it is cell-based. The note with it: for cytotoxicity at 24 h, 80 µM: L02 cells, read-out: INH.
A short description of data set [8]: Cytotoxicity against human HEK293 cells as inhibition of cell viability at 80 uM after 24 hrs by MTT assay. In kind it is cell-based. The note with it: HEK293 cells, read-out: INH.
The test system of data set [9] is PC-12. Kind of data set: Neuroprotective activity against corticosterone- induced morphological change in rat PC12 cells assessed as decrease in shrunk axons at 1.25 uM after 24 hrs by inverted microscopic analysis. In kind it is functional, cell-based. The procedure, abridged:
(§2)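 PC12 cells seeded at 1×10^6 cells/mL and grown 1 d. Exposed to corticosterone 0.2 mM with or without drug at 1.25 μM for 24 h. Photographed by inverted microscope in three random fields per group. Cells with shrunk axons and cycloid shape counted as injured, normal neuron-like cells counted separately, using computer-assisted image analysis.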

The subject of data set [10] is PC-12. Briefly: Neuroprotective activity against corticosterone- induced morphological change in rat PC12 cells assessed as decrease in cycloid shape at 1.25 uM after 24 hrs by inverted microscopic analysis. Type of data set: functional, cell-based. The procedure, abridged: as §2

Active and inactive are the calls of the source. The calls are words filed in the database; no cut-off is given here.

By inhibition in vivo is commonly meant the change of the read-out against control, counted positive when it falls. `CNCCC(Oc1ccc(C(F)(F)F)cc1)c1ccccc1` (stereo unspecified) [FLUOXETINE]: the result with PC-12 [1] and in the data set with PC-12 [6] was inactive. The inhibition in vivo at 32 mg/kg in the data set on Mus musculus [2] was 50.7%. For the same compound, the Activity came out at 19.7% in the data set with PC-12 [3], 66.4% in the data set with Mus musculus [4] and 2.8% in the data set on PC-12 [5].

For `COc1ccc2cccc(CCNC(=O)C3CN(C(=O)c4ccncc4Cl)C3)c2c1`, in the data set with PC-12 [1], the Activity is listed as 2.1%. Also, the cytotoxicity at 24 h, 80 µM in [7] was 4.8%; in [8] it was 17.3%. Further, the outcome in the data set on PC-12 [3], in the data set on PC-12 [5] and in the data set with PC-12 [6] was inactive.

On to `COc1ccc2cccc(CCNC(=O)C3CN(C(=O)c4ccco4)C3)c2c1`, for which the result in the data set on PC-12 [1], in the data set on PC-12 [5] and in the data set on PC-12 [6] was inactive. For the same compound, the inhibition in vivo at 32 mg/kg in the data set on Mus musculus [2] was determined as 36.2%. Also, the cytotoxicity at 24 h, 80 µM in [7] turned out to be 3.2%; in [8], 26.4%. The Activity in the data set with PC-12 [3] came out at 38.8%.

As to `COc1ccc2cccc(CCNC(=O)C3CN(C(=O)c4ccc(C#N)cc4)C3)c2c1`, the result with PC-12 [1], in the data set with PC-12 [5] and in the data set with PC-12 [6] was inactive. Also, the cytotoxicity at 24 h, 80 µM is 1% in [7] and 17.5% in data set [8]. For the same compound, in the data set on PC-12 [3], the Activity stood at 25.8%.

In the case of `COc1ccc2cccc(CCNC(=O)C3CN(S(C)(=O)=O)C3)c2c1`, the values for the Activity in the data set on PC-12 [1], with PC-12 [3] and in the data set with PC-12 [5] were 3.7%, 1.4% and 0.9%, respectively. For the same compound, the cytotoxicity at 24 h, 80 µM in data set [7] stood at 4.4%; in data set [8], 8.5%. For the same compound, the outcome in the data set on PC-12 [6] was inactive.

Consider `COc1ccc2cccc(CCNC(=O)C3CN(C(=O)c4ccc(Cl)cc4)C3)c2c1`, for which the Activity in the data set on PC-12 [1] is listed as 4.7%; in the data set with PC-12 [3], 39.2%; in the data set with PC-12 [5] it was 0.3%. Also, the inhibition in vivo at 32 mg/kg with Mus musculus [2] worked out at 49.1%. Further, the cytotoxicity at 24 h, 80 µM in [7] amounted to 5.9%; in [8], 11.8%. The inhibition result with PC-12 [9] and in the data set with PC-12 [10] was “Active” in each case. Further, the result in the data set with PC-12 [6] was inactive.

Turning to `COc1ccc2cccc(CCNC(=O)C3CN(C(=O)c4ccccn4)C3)c2c1`, the result with PC-12 [1], with PC-12 [3] and in the data set with PC-12 [6] was inactive. Moreover, the cytotoxicity at 24 h, 80 µM in data set [7] stood at 11.2%; in data set [8], 31.8%. For the same compound, the Activity in the data set with PC-12 [5] is 0.7%.

Turning to `COc1cc(OC)cc(C(=O)N2CC(C(=O)NCCc3cccc4ccc(OC)cc34)C2)c1`, the outcome with PC-12 [1], in the data set on PC-12 [3] and in the data set on PC-12 [5] was inactive. The cytotoxicity at 24 h, 80 µM in [7] and in data set [8] was 13.1% each time. Also, the Activity in the data set with PC-12 [6] is recorded as 2.1%.

Turning to `COc1ccc2cccc(CCNC(=O)C3CN(C(=O)N(C)C)C3)c2c1`, the Activity was 4.3% in the data set with PC-12 [1]; “Non-toxic” in data set [7] (l02, 24 h, 80 µM); 1.2% with PC-12 [6]. Moreover, the result in the data set on PC-12 [3] and in the data set with PC-12 [5] was inactive. Further, the cytotoxicity at 24 h, 80 µM in data set [8] stood at 2.5%.

For `COc1ccc2cccc(CCNC(C)=O)c2c1` [AGOMELATINE], the outcome with PC-12 [1] and with PC-12 [5] was inactive. In addition, the inhibition in vivo at 32 mg/kg with Mus musculus [2] is 8.4%. The Activity was found to be 26.2% with PC-12 [3], 85.3% in the data set on Mus musculus [4] and 2.7% with PC-12 [6].

On to `COc1ccc2cccc(CCNC(=O)C3CN(C(=O)c4cc([N+](=O)[O-])cc([N+](=O)[O-])c4)C3)c2c1`, for which the outcome in the data set with PC-12 [1], in the data set with PC-12 [3] and in the data set with PC-12 [5] was inactive. Further, the cytotoxicity at 24 h, 80 µM was 15.8% in data set [7] and 11.1% in [8]. The Activity with PC-12 [6] is 1.7%.

Regarding `CC#C[C@]1(O)CC[C@H]2[C@@H]3CCC4=CC(=O)CCC4=C3[C@@H](c3ccc(N(C)C)cc3)C[C@@]21C` [MIFEPRISTONE], in the data set with PC-12 [3], the Activity was found to be 31.1%.

As to `COc1ccc2cccc(CCNC(=O)C3CN(C(=O)c4ccccc4)C3)c2c1`, the figures for the Activity in the data set with PC-12 [1], in the data set on PC-12 [5] and in the data set with PC-12 [6] were 4.6%, 2.9% and 6.6%, respectively. Moreover, the cytotoxicity at 24 h, 80 µM worked out at 3.8% in [7] and 11.9% in data set [8]. Also, in the data set with PC-12 [3], the outcome was inactive.

With `COc1ccc2cccc(CCNC(=O)C3CN(S(=O)(=O)c4ccc(Cl)cc4)C3)c2c1`, the Activity is given as 6.8% with PC-12 [1], 25.3% with PC-12 [3], 4.6% with PC-12 [5] and 4.5% with PC-12 [6]. Also, the cytotoxicity at 24 h, 80 µM was 33.6% in data set [7] and 21.5% in data set [8].

For `COc1ccc2cccc(CCNC(=O)C3CN(S(=O)(=O)N(C)C)C3)c2c1`, the outcome in the data set on PC-12 [1], in the data set with PC-12 [3] and in the data set with PC-12 [5] was inactive. The cytotoxicity at 24 h, 80 µM in data set [7] worked out at 7.4%; in data set [8], 4.6%. The Activity in the data set with PC-12 [6] turned out to be 2.1%.

As for `COc1ccc2cccc(CCNC(=O)C3CN(S(=O)(=O)c4ccc(C)cc4)C3)c2c1`, the result with PC-12 [1], in the data set on PC-12 [3], in the data set with PC-12 [5] and with PC-12 [6] was inactive. For the same compound, the cytotoxicity at 24 h, 80 µM in data set [7] amounted to 2.7%; in [8], 3.6%.

Consider `COc1ccc2cccc(CCNC(=O)C3CN(C(=O)OCc4ccccc4)C3)c2c1`, for which the Activity in the data set with PC-12 [1] is 7.3%; with PC-12 [5], 3.2%; with PC-12 [6], 6.6%. Moreover, the cytotoxicity at 24 h, 80 µM in data set [7] turned out to be 12.1%; in data set [8] it was 1%. In the data set on PC-12 [3], the result was inactive.

As for `CCC(=O)N1CC(C(=O)NCCc2cccc3ccc(OC)cc23)C1`, the Activity in the data set on PC-12 [1] was found to be 7.5%. The cytotoxicity at 24 h, 80 µM in data set [7] came out at 2.9%; in data set [8] it was 11.2%. Further, the outcome in the data set on PC-12 [3], with PC-12 [5] and with PC-12 [6] was inactive.

With `COc1ccc2cccc(CCNC(=O)C3CN(C(C)=O)C3)c2c1`, the Activity in the data set on PC-12 [1] is recorded as 1%; in the data set on PC-12 [6] it was 0.6%. For the same compound, the cytotoxicity at 24 h, 80 µM in data set [7] amounted to 2.3%; in [8], 6.2%. Moreover, the outcome in the data set with PC-12 [3] and in the data set with PC-12 [5] was inactive.

Regarding `COc1ccc2cccc(CCNC(=O)C3CN(C(=O)c4ccc(C(F)(F)F)cc4)C3)c2c1`, the outcome in the data set on PC-12 [1], in the data set on PC-12 [5] and in the data set with PC-12 [6] was inactive. For the same compound, the cytotoxicity at 24 h, 80 µM in data set [7] stood at 7.9%; in data set [8] it was 24.6%. Further, the Activity in the data set on PC-12 [3] amounted to 14.6%.

For `COc1ccc(C(=O)N2CC(C(=O)NCCc3cccc4ccc(OC)cc34)C2)cc1`, the outcome in the data set on PC-12 [1], in the data set on PC-12 [3], with PC-12 [5] and in the data set on PC-12 [6] was inactive. In addition, the results for the cytotoxicity at 24 h, 80 µM in [7] and in [8] were 7.8% and 8.9%, respectively.

Consider `COc1ccc(OC)c(C(=O)N2CC(C(=O)NCCc3cccc4ccc(OC)cc34)C2)c1`, for which the result in the data set on PC-12 [1], in the data set with PC-12 [5] and in the data set on PC-12 [6] was inactive. Further, the cytotoxicity at 24 h, 80 µM in data set [7] was 1.3%; in data set [8] it was 33.4%. Further, the Activity in the data set on PC-12 [3] worked out at 22.3%.
